Compound activity as filed in PubChem.
HSV augment – enhancers of HSV replication in host cells, fold increase, host cell viability | HSV replication augmentation in cells | maximum fold increase | 0.005% of 220,000 active; in the data active = maximum fold increase above about 1.5; tested in PC3 cells
ABCB1 block – ABCB1 efflux pump inhibitors, primary screen, cell-based, multiplex, flow cytometry, ABCG2 counter-screen; ATP-dependent translocase ABCB1 (Homo sapiens), P08183; inhibition, % at 6.6 µM; CCRF-Adr cells, JC-1 efflux; 0.067% of 190,000 active; AID 1326, 2008; in the data active = inhibition above about 40%;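 also: higher value means more JC-1 retained so stronger ABCB1 efflux block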
PKD1 inh – inhibitors of human PKD1 kinase, biochemical, fluorescence polarization. 0.056% of 200,000 active. Serine/threonine-protein kinase D1 (Homo sapiens), Q15139. inhibition, % (concentration not given with the values). AID 797, 2007. PKD1 kinase fluorescence polarization assay; in the data active = inhibition above about 50%
ABCG2 block – ABCG2 efflux pump inhibitors, primary screen, multiplex with ABCB1, IgMXP3 cells, flow cytometry; Broad substrate specificity ATP-binding cassette transporter ABCG2 (Homo sapiens), Q9UNQ0; JC-1 efflux; inhibition, % at 6.6 µM; 0.1% of 190,000 active; AID 1325, 2008;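 active = inhibition above 80%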
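Read-out basis: Efflux inhibition in percent versus controls | Test system: ABCG2 IgMXP3 and barcoded ABCB1 CCRF-Adr cell mix | Quantity: 3 million cells/mL in well | Schedule: 10 min at 25 °C | Control set: Nicardipine as high control, DMSO as low control | Reagent: JC-1 as fluorescent efflux pump substrate | Signal: Flow cytometry of retained JC-1 fluorescence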
PHOSPHO1 block – PubChem AID 1565. inhibition, % at 13.3 µM. Phosphoethanolamine/phosphocholine phosphatase (Homo sapiens), Q8TCT1. recombinant PHOSPHO1, absorbance phosphatase assay. 1.1% of 290,000 active; in the data active = inhibition above about 60%
NCF1 inh – p47phox/p22phox peptide binding inhibitors, primary screen, biochemical, uHTS, NADPH oxidase regulatory subunit; Neutrophil cytosol factor 1 (Homo sapiens), P14598; fluorescence polarization, 2 h; inhibition, % at 24.7 µM; 0.53% of 220,000 active; AID 1274, 2008;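 active = inhibition above about 30%, limit read from the data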
Target sequence (P14598 whole entry, looked up): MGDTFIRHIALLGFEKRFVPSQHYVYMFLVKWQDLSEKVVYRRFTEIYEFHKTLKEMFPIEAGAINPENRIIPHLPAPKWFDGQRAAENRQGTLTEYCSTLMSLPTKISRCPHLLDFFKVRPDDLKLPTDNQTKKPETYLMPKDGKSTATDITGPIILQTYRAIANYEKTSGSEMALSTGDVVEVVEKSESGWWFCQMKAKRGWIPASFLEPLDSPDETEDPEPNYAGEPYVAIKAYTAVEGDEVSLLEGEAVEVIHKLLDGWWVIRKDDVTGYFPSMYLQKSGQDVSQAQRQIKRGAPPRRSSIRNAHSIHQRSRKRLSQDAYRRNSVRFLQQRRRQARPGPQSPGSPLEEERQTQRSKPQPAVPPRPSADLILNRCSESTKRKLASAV
A number is an active result. An excerpt weighted towards active compounds, which were near 1.6% of everything screened.

Results for COc1ccccc1NS(=O)(=O)c1cc(NC(=O)c2cccs2)ccc1N1CCCC1 ?
HSV augment: inactive; ABCB1 block: inactive; PKD1 inh: inactive; ABCG2 block: inactive; PHOSPHO1 block: 64.1; NCF1 inh: inactive

Results for COc1cccc(NC(=O)CSc2nnc(-c3cccc(OC(C)C)c3)n2N)c1 ?
HSV augment: inactive; ABCB1 block: inactive; PKD1 inh: inactive; ABCG2 block: inactive; PHOSPHO1 block: 88.2; NCF1 inh: inactive

How did O=C(Nc1nc2ccccc2n1Cc1ccccc1)c1ccc(COc2ccccc2[N+](=O)[O-])o1 do in these assays?
HSV augment: inactive; ABCB1 block: inactive; PKD1 inh: inactive; ABCG2 block: inactive; PHOSPHO1 block: inactive; NCF1 inh: inactive

What do the screens show for `Cc1cc(C)nc(NC(=O)CSc2nc3ccccc3o2)n1`?
HSV augment: inactive; ABCB1 block: inactive; PKD1 inh: inactive; ABCG2 block: inactive; PHOSPHO1 block: 69; NCF1 inh: 42

What do the screens show for `COc1cccc(NC(=O)c2cccc(N3C(=O)C4CCC(C)CC4C3=O)c2)c1` (stereo not drawn)?
PHOSPHO1 block: inactive

How did O=C(NCCc1ccccc1)c1ccccc1NS(=O)(=O)N1CCCC1 do in these assays?
HSV augment: inactive; ABCB1 block: inactive; PKD1 inh: inactive; ABCG2 block: inactive; PHOSPHO1 block: inactive; NCF1 inh: inactive

What do the screens show for `COc1ccc(Cn2c(SCc3cc(C)ccc3C)nc3cc(OC)c(OC)cc3c2=N)cc1`?
HSV augment: inactive; ABCB1 block: inactive; PKD1 inh: inactive; ABCG2 block: inactive; PHOSPHO1 block: inactive; NCF1 inh: 66

How did O=C1CC(Sc2nnc(-c3ccccc3O)o2)C(=O)N1c1ccccc1 (stereo not drawn) do in these assays?
ABCB1 block: inactive; PKD1 inh: inactive; ABCG2 block: inactive; PHOSPHO1 block: 95.3; NCF1 inh: inactive

What do the screens show for `COc1ccc(/C=C2/SC(c3ccc(C)cc3)=NC2=O)cc1OC`?
HSV augment: inactive; ABCB1 block: inactive; PKD1 inh: inactive; ABCG2 block: inactive; PHOSPHO1 block: 74; NCF1 inh: inactive

What do the screens show for `COc1cccc(N2CC(=O)N(c3cccc(OC)c3)CC2=O)c1`?
HSV augment: inactive; ABCB1 block: inactive; PKD1 inh: inactive; ABCG2 block: inactive; PHOSPHO1 block: 60; NCF1 inh: inactive

Results for S=C1NC2=C(CCC/C2=C\c2ccc(Cl)cc2)C(c2ccc(Cl)cc2)N1 (stereo not drawn) ?
HSV augment: inactive; PHOSPHO1 block: 92; NCF1 inh: inactive

How did Clc1ccc(/C=N/Nc2nc(Cl)nc3ccccc23)cc1 do in these assays?
HSV augment: inactive; ABCB1 block: inactive; PKD1 inh: inactive; ABCG2 block: inactive; PHOSPHO1 block: inactive; NCF1 inh: 70

How did O=C(Nc1ccc(N2CCOCC2)cc1)c1ccc(S(=O)(=O)N2CCCCC2)cc1 do in these assays?
ABCB1 block: inactive; PKD1 inh: inactive; ABCG2 block: inactive; PHOSPHO1 block: inactive; NCF1 inh: 36.9

How did O=C(c1ccccc1O)N1CCOCC1 do in these assays?
HSV augment: inactive; PHOSPHO1 block: inactive; NCF1 inh: inactive

What do the screens show for `COc1ccc(-c2csc(Nc3ccccc3)[n+]2Cc2ccccc2)cc1`?
HSV augment: inactive; ABCB1 block: inactive; PKD1 inh: inactive; ABCG2 block: inactive; PHOSPHO1 block: inactive; NCF1 inh: inactive

What do the screens show for `CC(=O)Nc1ccc(C(=O)Nc2ccc(S(=O)(=O)N3CCOCC3)cc2)cc1`?
PHOSPHO1 block: inactive

How did Cc1[nH]c2ccccc2c1/C=N/Nc1cccc(C(=O)O)c1 do in these assays?
HSV augment: inactive; PHOSPHO1 block: 61; NCF1 inh: inactive

Results for Cc1ccc(-c2csc(Nc3ccc(C(=O)O)cc3)[n+]2Cc2ccccc2)cc1 ?
HSV augment: inactive; ABCB1 block: inactive; PKD1 inh: inactive; ABCG2 block: inactive; PHOSPHO1 block: 61.8; NCF1 inh: inactive

What do the screens show for `O=C(Nc1ccccc1Cl)c1ccccc1Cl`?
ABCB1 block: inactive; PKD1 inh: inactive; ABCG2 block: inactive; PHOSPHO1 block: inactive; NCF1 inh: inactive
